Active and inactive are the calls of the source. The calls are words filed in the database; no cut-off is given here.
What was measured:
[1] = target: T1, Botulinum neurotoxin type A (Clostridium botulinum, UniProt P0DPI0); experiment: Competitive inhibition of Clostridium botulinum BoNT/A Hall A hyper protease light chain (1-425aa) using SNAP-66mer (141-206aa) as substrate by FRET assay
[2] = target: T1, Botulinum neurotoxin type A; experiment: Inhibition of Clostridium botulinum BoNT/A Hall A hyper protease light chain (1-425aa) using SNAPtide as substrate by FRET assay
How it was run: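 Recombinant BoNT/A light chain (residues 1-425) cleaving the FRET peptide SNAPtide at 5 μM, with 0.01 % Triton X-100. Inhibitor concentration varied; IC50 taken from fluorescence signal.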

[3] = Cytotoxicity against rat spinal cord cells at 50 uM after 22 hrs; assay type: cell-based
How it was run: (§1)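 Primary rat spinal cord cells or stem cell-derived neurons exposed to compound. Cytotoxicity judged from low overall protein signal on Western blot.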

[4] = Cytotoxicity against stem cell-derived neurons (unknown origin) at 20 uM after 22 hrs; how it was run: as §1
[5] = Cytotoxicity against stem cell-derived neurons (unknown origin) at 500 uM after 22 hrs; how it was run: as §1
[6] = Cytotoxicity against rat spinal cord cells at 20 uM after 22 hrs; assay type: cell-based; how it was run: as §1
[7] = target: Botulinum neurotoxin type A (Clostridium botulinum) (UniProt P0DPI0); experiment: Inhibition of Clostridium botulinum BoNT/A protease light chain in stem cell-derived neurons (unknown origin) assessed as inhibition of SNAP-25 cleavage at 0.5 to 50 uM after 22 hrs by Western blot analysis
Chain of Botulinum neurotoxin type A (Clostridium botulinum) (P0DPI0 2-448 limits assumed): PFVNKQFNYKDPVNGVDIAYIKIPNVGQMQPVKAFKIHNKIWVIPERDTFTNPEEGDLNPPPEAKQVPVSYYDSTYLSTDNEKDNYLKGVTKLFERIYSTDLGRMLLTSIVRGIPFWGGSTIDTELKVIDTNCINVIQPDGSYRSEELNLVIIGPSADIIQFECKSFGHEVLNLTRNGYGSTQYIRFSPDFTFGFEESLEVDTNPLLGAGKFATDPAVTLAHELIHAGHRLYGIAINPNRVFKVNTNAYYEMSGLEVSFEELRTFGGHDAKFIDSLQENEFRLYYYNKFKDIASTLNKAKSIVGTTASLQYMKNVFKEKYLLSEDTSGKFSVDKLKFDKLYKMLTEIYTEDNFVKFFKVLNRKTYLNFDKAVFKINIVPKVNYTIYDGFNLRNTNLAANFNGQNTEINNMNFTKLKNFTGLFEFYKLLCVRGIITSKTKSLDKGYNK

[8] = Cytotoxicity against rat spinal cord cells at 500 uM after 22 hrs; assay type: cell-based; how it was run: as §1
[9] = target: Botulinum neurotoxin type A (Clostridium botulinum) (UniProt P0DPI0); experiment: Inhibition of Clostridium botulinum BoNT/A protease light chain in rat spinal cord cells assessed as inhibition of SNAP-25 cleavage at 0.5 to 50 uM after 22 hrs by Western blot analysis; assay type: cell-based

T1 sequence (P0DPI0 2-448 limits assumed): as above

Structure (SMILES)	Ki [1] [nM]	IC50 [2] [nM]	further results
NCCCCCCCNC(=O)c1cc(CCC(=O)NO)c(CCC(O)(c2ccccc2)c2ccccc2)n1Cc1ccccc1	760	–	–
O=C(CC12CC3CC(CC(F)(C3)C1)C2)NO	–	3100	–
O=C(CC12CC3CC(CC(CO)(C3)C1)C2)NO	–	3400	–
O=C(CC12CC3CC(C1)CC(c1ccc4ccccc4c1)(C3)C2)NO	–	300	–
O=C(CC12CC3CC(C1)CC(c1ccc([N+](=O)[O-])cc1[N+](=O)[O-])(C3)C2)NO	–	400	–
COC12CC3CC(CC(CC(=O)NO)(C3)C1)C2	–	5700	–
O=C(CC12CC3CC(CC(Br)(C3)C1)C2)NO	–	1400	–
O=C(CC12CC3CC(C1)CC(C(=O)O)(C3)C2)NO	–	> 500000	–
O=C(CC12CC3CC(C1)CC(c1ccc(Br)cc1)(C3)C2)NO	27	40	Activity [3]: Toxic; Activity [4]: Toxic; Activity [5]: Non-toxic; Activity [6]: Toxic; Activity [7]: inactive; Activity [8]: Toxic; Activity [9]: inactive
Cc1ccc(C23CC4CC(CC(CC(=O)NO)(C4)C2)C3)cc1	–	250	–
CC(=O)OC12CC3CC(CC(CC(=O)NO)(C3)C1)C2	–	24000	–
O=C(CC12CC3CC(C1)CC(c1ccc(-c4ccccc4)cc1)(C3)C2)NO	–	200	–
O=C(CC12CC3CC(CC(Cl)(C3)C1)C2)NO	–	1400	–
O=C(CC12CC3CC(C1)CC(c1ccc(Cl)cc1)(C3)C2)NO	27	30	–
O=C(CC12CC3CC(C1)CC(c1ccccc1)(C3)C2)NO	750	500	–
O=C(CC12CC3CC(C1)CC(c1ccc([N+](=O)[O-])cc1)(C3)C2)NO	–	500	Activity [4]: Toxic; Activity [5]: Non-toxic; Activity [6]: Toxic; Activity [7]: inactive; Activity [8]: Toxic; Activity [9]: inactive
O=C(CC12CC3CC(CC(O)(C3)C1)C2)NO	–	23000	–
O=C(CC12CC3CC(C1)CC(c1ccc4c(c1)CCCC4)(C3)C2)NO	–	1000	–
COc1ccc(C23CC4CC(CC(CC(=O)NO)(C4)C2)C3)cc1	130	250	Activity [4]: Toxic; Activity [5]: Non-toxic; Activity [6]: Toxic; Activity [7]: inactive; Activity [8]: Toxic; Activity [9]: inactive
O=C(CC12CC3CC(CC(C3)C1)C2)NO	460	1000	–
O=C(C[C@@H](CCO)c1ccc(Cl)cc1Cl)NO	160	–	–
